Key:
Stromelysin-1 = Stromelysin-1 (Homo sapiens, UniProt P08254); experiment: Inhibition of human MMP3 by fluorometric assay
[1] = target: 72 kDa type IV collagenase (Homo sapiens, UniProt P08253); experiment: Inhibition of human MMP2 by fluorometric assay
[2] = target: T1, Matrix metalloproteinase-25 (Homo sapiens, UniProt Q9NPA2); experiment: Inhibition of human MMP25 by fluorometric assay
T1 sequence (Q9NPA2 whole entry): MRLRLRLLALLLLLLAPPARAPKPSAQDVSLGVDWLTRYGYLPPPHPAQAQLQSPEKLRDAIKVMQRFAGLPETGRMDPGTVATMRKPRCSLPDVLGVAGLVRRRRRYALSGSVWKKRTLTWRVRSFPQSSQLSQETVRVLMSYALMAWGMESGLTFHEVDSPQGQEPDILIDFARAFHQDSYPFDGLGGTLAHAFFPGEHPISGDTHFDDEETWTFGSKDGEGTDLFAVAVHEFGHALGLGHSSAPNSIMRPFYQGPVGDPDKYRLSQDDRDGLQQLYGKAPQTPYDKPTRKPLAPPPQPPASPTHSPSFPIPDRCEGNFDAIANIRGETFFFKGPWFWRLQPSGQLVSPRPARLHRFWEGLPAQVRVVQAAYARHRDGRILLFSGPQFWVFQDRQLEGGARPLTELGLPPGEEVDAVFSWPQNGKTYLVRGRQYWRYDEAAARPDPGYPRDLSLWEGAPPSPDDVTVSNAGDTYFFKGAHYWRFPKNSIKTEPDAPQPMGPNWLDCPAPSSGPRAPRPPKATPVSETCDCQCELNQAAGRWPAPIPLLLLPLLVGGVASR
Summary of the method: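 E. coli-expressed, refolded MMP-25 catalytic domain added to MOCAcPLGLA2pr(Dnp)AR-NH2 plus varying inhibitor in HEPES pH 7.5 with 5 mM CaCl2, 0.01% Brij-35, 5% DMSO, 25 °C. Initial rates from fluorescence (ex 328/em 393 nm), read every 4 s over 10 min.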

Neutrophil collagenase = Neutrophil collagenase (Homo sapiens, UniProt P22894); experiment: Inhibition of human MMP8 by fluorometric assay
[3] = Antiinvasive activity against human U87MG cells at 5 nM after 24 hrs by Matrigel basement membrane transwell assay; type: functional, U-87MG ATCC
Summary of the method: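 U87MG cells (maintained in RPMI, 10% FBS, 37 °C, 5% CO2) suspended serum-free, 60,000 per upper transwell (8.0 μm filters coated with Matrigel 0.32 mg/mL), with inhibitor 5 nM, DMSO vehicle ≤1%. Lower chamber RPMI with 10% FBS. Invasion 24 h at 37 °C. Lower-surface cells fixed with p-formaldehyde, crystal violet-stained, counted in 5 fields. Inhibition versus untreated control. Duplicate, ≥3 experiments, mean ± S.E.M.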

[4] = target: Matrix metalloproteinase-14 (Homo sapiens, UniProt P50281); experiment: Inhibition of human MMP14 by fluorometric assay
Summary of the method: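 Pro-enzymes activated with APMA (2 mM 2 h, MMP-1; 2 mM 1 h, MMP-2/-8; 1 mM 1 h, MMP-9; all 37 °C) or trypsin then soybean trypsin inhibitor (MMP-3). MMP-14 was catalytic domain. Enzyme (MMP-1 2.0, MMP-2 0.5, MMP-3 5.0, MMP-8 1.5, MMP-9 1.3, MMP-14 1.0 nM) with inhibitor at 7 concentrations, 2 h, 25 °C, in Tris pH 7.5, 1% DMSO.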

Interstitial collagenase = target: T2, Interstitial collagenase (Homo sapiens, UniProt P03956); experiment: Inhibition of human MMP1 by fluorometric assay
T2 sequence (P03956 whole entry): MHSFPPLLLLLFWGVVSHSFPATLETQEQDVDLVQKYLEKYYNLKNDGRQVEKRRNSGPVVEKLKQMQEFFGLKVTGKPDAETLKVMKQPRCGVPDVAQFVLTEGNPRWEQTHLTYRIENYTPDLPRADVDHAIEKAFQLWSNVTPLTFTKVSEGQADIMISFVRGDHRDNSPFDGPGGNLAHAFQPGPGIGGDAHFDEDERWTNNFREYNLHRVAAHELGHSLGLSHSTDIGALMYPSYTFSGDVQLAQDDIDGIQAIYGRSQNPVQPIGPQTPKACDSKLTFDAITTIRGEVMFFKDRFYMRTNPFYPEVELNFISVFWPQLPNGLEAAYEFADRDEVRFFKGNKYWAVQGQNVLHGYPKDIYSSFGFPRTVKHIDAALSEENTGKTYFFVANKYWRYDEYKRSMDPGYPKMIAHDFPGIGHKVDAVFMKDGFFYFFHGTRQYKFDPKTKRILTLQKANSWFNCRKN

[5] = Cytotoxicity against human U87MG cells assessed as dead cells at 5 nM after 24 hrs by trypan blue exclusion assay; type: functional, U-87MG ATCC
Summary of the method: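 U87MG human glioblastoma cells (RPMI, 10% FBS, 2 mM L-glutamine, penicillin/streptomycin, 1% non-essential amino acids, 37 °C, 5% CO2) seeded at 30,000 cells/cm2 in serum-free medium with 5 nM compound, DMSO vehicle ≤1% final, for 24 h. Cells lightly trypsinized, pelleted 800 x g 5 min, stained with 0.4% Trypan Blue in 0.9% NaCl, counted by haemocytometer; mean ± S.E.M., ≥3 experiments in duplicate.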

[6] = target: Matrix metalloproteinase-9 (Homo sapiens, UniProt P14780); experiment: Inhibition of human MMP9 by fluorometric assay
[7] = (§1) Antiinvasive activity against human U87MG cells after 24 hrs by Matrigel basement membrane transwell assay; type: functional, cell-based; conditions: u-87mg atcc
Summary of the method: (§2)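 Transwell filters (8.0 μm pores) coated with Matrigel (0.32 mg/mL) overnight at room temperature. U87MG cells in serum-free medium (60,000/400 μL) with inhibitor (1, 5, 25, 125 nM; DMSO ≤1%) in upper chamber; RPMI + 10% FBS below. 37 °C, 24 h.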

U-87MG ATCC = experiment: as §1; type: functional, cell-based; summary of the method: as §2

Chain of Matrix metalloproteinase-9 (P14780 whole entry): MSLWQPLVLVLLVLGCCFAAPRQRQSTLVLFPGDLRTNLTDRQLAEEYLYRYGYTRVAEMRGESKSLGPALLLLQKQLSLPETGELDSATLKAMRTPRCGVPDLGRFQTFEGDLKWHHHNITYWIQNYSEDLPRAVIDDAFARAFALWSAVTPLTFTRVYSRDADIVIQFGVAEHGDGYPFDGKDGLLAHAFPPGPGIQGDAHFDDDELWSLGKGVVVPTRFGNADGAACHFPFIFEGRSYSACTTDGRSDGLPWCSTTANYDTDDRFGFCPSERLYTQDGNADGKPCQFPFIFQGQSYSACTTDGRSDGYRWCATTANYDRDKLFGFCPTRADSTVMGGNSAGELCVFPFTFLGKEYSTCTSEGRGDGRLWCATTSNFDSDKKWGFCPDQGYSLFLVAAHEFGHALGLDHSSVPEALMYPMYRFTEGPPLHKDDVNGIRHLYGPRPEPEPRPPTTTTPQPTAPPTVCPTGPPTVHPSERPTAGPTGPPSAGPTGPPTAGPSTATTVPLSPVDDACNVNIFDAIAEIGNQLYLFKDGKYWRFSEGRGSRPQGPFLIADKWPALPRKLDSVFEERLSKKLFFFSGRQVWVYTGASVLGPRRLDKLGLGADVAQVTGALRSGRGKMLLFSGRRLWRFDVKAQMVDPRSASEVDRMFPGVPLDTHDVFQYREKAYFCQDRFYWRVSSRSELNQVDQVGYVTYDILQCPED
Chain of 72 kDa type IV collagenase (P08253 whole entry): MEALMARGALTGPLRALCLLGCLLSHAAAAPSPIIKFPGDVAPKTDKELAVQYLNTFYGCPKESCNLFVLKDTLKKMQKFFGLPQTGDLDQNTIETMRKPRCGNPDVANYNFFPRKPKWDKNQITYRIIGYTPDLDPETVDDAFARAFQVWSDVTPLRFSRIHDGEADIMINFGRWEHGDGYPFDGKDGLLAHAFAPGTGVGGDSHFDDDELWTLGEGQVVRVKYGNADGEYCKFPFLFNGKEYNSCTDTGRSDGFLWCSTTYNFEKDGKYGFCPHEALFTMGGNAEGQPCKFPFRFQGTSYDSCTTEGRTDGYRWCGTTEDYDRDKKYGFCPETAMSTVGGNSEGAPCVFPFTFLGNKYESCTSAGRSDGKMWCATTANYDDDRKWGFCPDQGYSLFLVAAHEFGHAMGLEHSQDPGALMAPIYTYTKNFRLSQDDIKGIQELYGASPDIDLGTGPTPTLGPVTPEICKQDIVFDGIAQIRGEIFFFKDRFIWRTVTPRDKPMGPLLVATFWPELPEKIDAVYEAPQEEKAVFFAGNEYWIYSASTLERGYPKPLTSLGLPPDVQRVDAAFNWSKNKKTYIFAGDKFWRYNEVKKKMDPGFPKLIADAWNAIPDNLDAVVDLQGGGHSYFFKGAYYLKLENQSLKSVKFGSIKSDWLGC
Chain of Stromelysin-1 (P08254 whole entry): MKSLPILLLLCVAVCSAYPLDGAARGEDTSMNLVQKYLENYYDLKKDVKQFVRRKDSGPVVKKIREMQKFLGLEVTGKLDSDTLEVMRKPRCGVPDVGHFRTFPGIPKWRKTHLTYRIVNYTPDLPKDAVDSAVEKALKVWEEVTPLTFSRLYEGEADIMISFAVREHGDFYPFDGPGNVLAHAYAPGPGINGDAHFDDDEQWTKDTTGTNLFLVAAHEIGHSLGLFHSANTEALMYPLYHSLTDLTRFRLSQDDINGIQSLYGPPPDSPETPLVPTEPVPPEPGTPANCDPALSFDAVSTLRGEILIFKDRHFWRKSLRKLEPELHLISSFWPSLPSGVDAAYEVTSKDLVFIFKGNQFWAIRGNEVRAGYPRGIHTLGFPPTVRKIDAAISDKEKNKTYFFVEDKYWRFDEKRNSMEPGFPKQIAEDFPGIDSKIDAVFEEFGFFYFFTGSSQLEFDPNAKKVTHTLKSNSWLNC
Chain of Neutrophil collagenase (P22894 whole entry): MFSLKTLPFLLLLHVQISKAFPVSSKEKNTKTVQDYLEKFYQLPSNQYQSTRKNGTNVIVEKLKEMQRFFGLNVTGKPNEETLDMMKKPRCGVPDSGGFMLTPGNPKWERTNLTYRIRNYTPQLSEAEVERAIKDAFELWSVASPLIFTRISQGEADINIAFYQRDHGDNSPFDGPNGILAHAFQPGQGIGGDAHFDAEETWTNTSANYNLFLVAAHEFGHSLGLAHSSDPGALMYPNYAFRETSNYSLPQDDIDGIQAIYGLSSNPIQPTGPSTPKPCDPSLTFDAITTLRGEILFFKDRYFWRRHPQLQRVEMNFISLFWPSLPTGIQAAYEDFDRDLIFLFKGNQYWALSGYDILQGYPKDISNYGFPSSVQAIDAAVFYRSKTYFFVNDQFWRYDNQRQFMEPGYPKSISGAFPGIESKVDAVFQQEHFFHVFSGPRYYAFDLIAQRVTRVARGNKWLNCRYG

Compound | IC50 (Stromelysin-1) [nM] | IC50 [1] [nM] | IC50 [2] [nM] | IC50 (Neutrophil collagenase) [nM] | Activity [3] [%] | IC50 [4] [nM] | IC50 (Interstitial collagenase) [nM] | Activity [5] [%] | IC50 [6] [nM] | IC50 [7] [nM] | Activity (U-87MG ATCC)
CCCCc1ccc(C#Cc2ccc(S(=O)(=O)N[C@H](Cc3ccc(C(=O)c4ccccc4)cc3)C(=O)NO)s2)cc1 | 84 | 4 | 340 | 440 | 27.5 | 6600 | 37000 | 9.38 | 50 | – | –
CCCCc1ccc(C#Cc2ccc(S(=O)(=O)N3Cc4ccccc4C[C@@H]3C(=O)NO)s2)cc1 | 11 | 1.3 | 3.4 | 30 | 35.9 | 112 | 6700 | 13.6 | 4.3 | – | –
CCCCc1ccc(C#Cc2ccc(S(=O)(=O)N[C@H](Cc3c[nH]c4ccccc34)C(=O)NO)s2)cc1 | 93 | – | 76 | 280 | 48.4 | 1700 | 2300 | 6.8 | 77 | – | –
COc1ccc(S(=O)(=O)N(Cc2cccnc2)[C@@H](C(=O)NO)C(C)C)cc1.Cl [CGS-27023A] | – | – | 1.5 | – | 28.3 | – | – | 10.8 | – | – | –
CCCCc1ccc(C#Cc2ccc(S(=O)(=O)N3CSC[C@H]3C(=O)NO)s2)cc1 | 38 | 2.5 | 170 | 500 | 16 | 1600 | 21000 | 17.8 | 21 | – | –
CCCCc1ccc(C#Cc2ccc(S(=O)(=O)N[C@H](Cc3csc4ccccc34)C(=O)NO)s2)cc1 | 320 | 17 | 220 | 1700 | 34 | 23000 | 56000 | 14.4 | 650 | – | –
CCCCc1ccc(C#Cc2ccc(S(=O)(=O)NCC(=O)NO)s2)cc1 | 46 | 1.5 | 34 | 200 | 39.5 | 700 | 13000 | 11.5 | 79 | – | –
CCCCc1ccc(C#Cc2ccc(S(=O)(=O)N[C@H](Cc3ccc(OCc4ccccc4)cc3)C(=O)NO)s2)cc1 | 180 | 2.3 | 38 | 490 | 42.6 | 2100 | 4800 | 12.3 | 63 | 12 | Dose-dependent effect
